Assay results reported in ChEMBL document CHEMBL1134294, “A prodrug form of a Plasmodium falciparum glutathione reductase inhibitor conjugated with a 4-anilinoquinoline” (J Med Chem, 2001).
pEC50: −log10 of the molar value.

Tests used:
Plasmodium falciparum [1] = assay: Effective dose against chloroquine-resistant Plasmodium falciparum FcB1R; format: functional
Outline: (§1)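 Asynchronous cultures in human erythrocytes (0.5% parasitemia, 1% hematocrit) received serially diluted drug, DMSO ≤0.1%. After 24 h at 37 °C, 0.5 μCi [3H]hypoxanthine was added and incubation continued another 24 h. Growth inhibition was taken versus drug-free control, ED50 read from the concentration–response curve, and reported as mean of ≥3 independent experiments.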

Plasmodium falciparum [2] = assay: In vitro efficacy for chloroquine-sensitive Plasmodium falciparum D6; settings: read-out: ED50 (the source's name)
Plasmodium falciparum [3] = assay: In vitro efficacy for chloroquine-resistant Plasmodium falciparum K1; format: functional; settings: read-out: ED50 (the source's name); outline: as §1
Plasmodium falciparum [4] = assay: In vitro efficacy for chloroquine-resistant Plasmodium falciparum W2; format: functional; settings: read-out: ED50 (the source's name); outline: as §1
Plasmodium falciparum [5] = assay: In vitro efficacy for chloroquine-sensitive Plasmodium falciparum Thai; settings: read-out: ED50 (the source's name)
Plasmodium falciparum [6] = assay: In vitro efficacy for chloroquine-sensitive Plasmodium falciparum F32; settings: read-out: ED50 (the source's name)
Plasmodium falciparum [7] = assay: In vitro efficacy for chloroquine-resistant Plasmodium falciparum FcB1; format: functional; settings: read-out: ED50 (the source's name); outline: as §1
[8] = read-out: ED50 (the source's name)

## O=C(CN1CCCCC1)Nc1cc(COC(=O)CCCCCc2ccccc2)cc(Nc2ccnc3cc(Cl)ccc23)c1
Plasmodium falciparum [1]; read-out: ED50
  pEC50: 6.43

## CC1=C(CCCCC(=O)OCc2cc(NC(=O)CN3CCCCC3)cc(Nc3ccnc4cc(Cl)ccc34)c2)C(=O)c2ccccc2C1=O
Plasmodium falciparum [1]; [8]
  pEC50: 4.33

## CCN(CC)CCCC(C)Nc1ccnc2cc(Cl)ccc12 (centres undefined) [CHLOROQUINE]
Plasmodium falciparum [2]
  pEC50: 7.27
Plasmodium falciparum [3]
  pEC50: 6.74
Plasmodium falciparum [4]
  pEC50: 6.76
Plasmodium falciparum [5]
  pEC50: 7.84
Plasmodium falciparum [6]
  pEC50: 7.72
Plasmodium falciparum [7]
  pEC50: 6.90

## CC1=C(CCC(=O)OCc2cc(NC(=O)CN3CCCCC3)cc(Nc3ccnc4cc(Cl)ccc34)c2)C(=O)c2ccccc2C1=O
Plasmodium falciparum [1]; [8]
  pEC50: 3.84
